Measurements from different studies.
Target: Mitogen-activated protein kinase kinase kinase 10 (MAP3K10, Homo sapiens, UniProt Q02779)

SMILES | read-out | mode | method | tested at | quantity | value
Nc1ncc(-c2nc(N3CCOCC3)nc(N3CCOCC3)n2)c(C(F)F)n1 | binding | – | competition with immobilised ligand | 10 µM | remaining binding | 53%
COc1ncccc1-c1cnn2ccc(N3CCN(C(=O)OC(C)C)CC3)nc12 | binding | – | competition with immobilised ligand | 1 µM | remaining binding | 96%
Cc1nn(C)cc1-c1nc2c(N3CCN(Cc4ccc(Cl)cc4)CC3)c(Cl)cnc2[nH]1 | binding | – | competition with immobilised ligand | 1 µM | remaining binding | 5.4%
Cn1cc(-c2cc(F)cc(N3CCn4c(cc5c4CCCC5)C3=O)c2CO)cc(Nc2ccc(N3CCN(C4COC4)CC3)cn2)c1=O | enzyme activity | inhibitor | – | 0.1 µM | inhibition | -7%
CC(C)(C)c1cc(C=C(C#N)C#N)cc(Br)c1O | enzyme activity | inhibitor | – | 0.5 µM | remaining activity | 100%
N#CC1(c2ccccn2)CCN(Cc2cc(C(=O)O)c(=O)n3ccccc23)CC1 | cell-free assay | – | competition with immobilised ligand | 1 µM | remaining binding | 97%
O=c1[nH]c2ccccc2n1C1CCN(Cc2ccc(-c3[nH]c4cc5ncnc5cc4nc3-c3ccccc3)cc2)CC1 | cell-free assay | – | – | 0.5 µM | remaining signal | 102%
Cn1cc(-c2cccc(N3CCc4c(sc5c4CC(C)(C)C5)C3=O)c2CO)cc(Nc2ccncn2)c1=O | enzyme activity | inhibitor | – | 1 µM | inhibition | -5%
Cn1cncc1[C@@](O)(COc1ccc(C#N)cc1-c1ccc(OC(F)(F)F)cc1)c1ccc(C#N)cc1 | cell-free assay | – | competition with immobilised ligand | 1 µM | remaining binding | 98%
